# STAT1 activator: STAT1 signaling activation; activation (% of control), % at 5.5 µM; NIH 3T3 STAT1-luciferase reporter, IFN-gamma, luminescence; 100% = IFN-gamma alone, no compound; 200,000 compounds, 2.6% hits;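 active = activation above the screen-wide mean activation plus 3 SD, cut at about 130% in these data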;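 also: raw ratio to IFN-gamma control signal so 100% means no change and 0% no light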
# APP 5'UTR act: activates APP 5'UTR luciferase reporter. SH-SY5Y APP 5'UTR luciferase reporter, luminescence; zero percent = DMSO vehicle wells. activation, % at 2 µM. 190,000 compounds, 1% hits. AID 1276;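 active = activation above a set limit, based on mean plus 3 SD of controls, cut at about 140% in these data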
# NF-kB expr up: raises NF-kB expression in human neuronal cells | NF-kB reporter expression; stronger effect = higher value | fold change at 12.5 µM | 190,000 compounds, 1.6% hits; in the data active = fold change above about 3.3
# STAT3 blocker: reduces IL-6 driven STAT3 reporter signal. U3A cells, IL-6 STAT3-luciferase reporter, luminescence; host cell line lacks STAT1. inhibition, % at 5.5 µM. 190,000 compounds, 0.89% hits. AID 862;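 active = inhibition above the mean inhibition across all screened compounds plus 3 SD, cut at about 44% in these data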;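 also: 0% = DMSO only wells and 100% = 100 µM nifuroxazide control wells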
# STAT1 blocker: reduces IFN-gamma driven STAT1 reporter signal | inhibition, % at 5.5 µM | NIH 3T3 STAT1-luciferase reporter, luminescence | 200,000 compounds, 0.35% hits;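 active = inhibition above a set limit, the mean inhibition across all tested compounds plus 3 SD, cut at about 34% in these data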;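 also: 0% = IFN-gamma with DMSO and 100% = IFN-gamma with 300 µM nifuroxazide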
# STAT3 activator: increases IL-6 driven STAT3 reporter signal; U3A cells, IL-6 STAT3-luciferase reporter, luminescence; 100% = signal with IL-6 EC80 alone; activation (% of control), % at 5.6 µM; 190,000 compounds, 0.91% hits; AID 871;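 active = activation above the screen-wide mean of compound activation plus 3 SD, cut at about 130% in these data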;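 also: 0% = background luminescence of wells with medium and substrate only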
#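 Test system: STAT3-luciferase reporter U3A cells; Detection: reporter luminescence signal; Times: 1 h compound pre-exposure, 6 h IL-6 stimulation, 37 °C; Benchmarks: IL-6-only high control; Also added: IL-6 stimulus at 33 ng/mL final.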
# * = called active by the depositor. Most compounds without a hit are left out; they make up all but 5.1% or so of the library.
SMILES,STAT1 activator,APP 5'UTR act,NF-kB expr up,STAT3 blocker,STAT1 blocker,STAT3 activator
COc1ccc(/C=N/Nc2nnc(-c3ncc[nH]3)c3ccccc23)cc1,142*,65,0.94,33,-47,74
CN1CCN(c2ccc(NC(=O)c3ccccc3Br)cc2)CC1,120,58,1.9,-16,-23,114
Clc1cccc(-c2nc(-c3ccccn3)no2)c1,63,97,1.6,81*,54*,33
COc1cc(/C=N/n2c(C)n[nH]c2=S)ccc1OCc1ccc(F)cc1,129*,49,2,8,-33,93
COc1cccc(C2=NOC(C(=O)N3CCOCC3)C2)c1 (centres undefined),133*,38,2,-4,-36,108
COc1ccc(C(CNC(=O)c2ccc(S(=O)(=O)N(C)C)cc2)N2CCCCC2)cc1 (centres undefined),98,15,0.97,14,2,91
O=C(Nc1nc2c(s1)CCCC2)Oc1ccccc1,105,-2,1.3,-2,-5,106
c1ccc(OCCOc2ncnc3ccccc23)cc1,133*,29,2.5,6,-34,98
O=C(c1ccc2c(c1)OCO2)N(c1ccccc1)C1C=CS(=O)(=O)C1 (centres undefined),108,2,1.1,3,-9,101
C=CCN=c1scc(-c2ccccc2)n1/N=C/c1ccccn1,215*,99,7.5*,25,-126,78
c1ccc2sc(NCC3CCCO3)nc2c1 (centres undefined),136*,50,1.2,-2,-39,104
COc1ccc(NC(C)=O)cc1NC(=O)CSc1nnc(-c2ccc(F)cc2)n1N,97,8,1.2,2,4,101
COc1cccc(C(=O)Nc2cccc(OCC(=O)c3ccccc3)c2)c1,113,18,1,13,-16,95
O=C(Nc1ccccc1Oc1ccccc1)c1cc([N+](=O)[O-])ccc1Cl,96,2,0.64,2,5,98
c1ccc(-c2csc(Nc3ccc4c(c3)OCCO4)n2)cc1,139*,187*,4.8*,6,-42,95
Cc1cccc(NS(=O)(=O)c2c(C)noc2C)c1,99,-8,1.1,12,-1,92
O=C1c2ccccc2NC(c2ccccc2Cl)N1N=C1CCCCCC1 (centres undefined),139*,44,1.7,-7,-43,104
Cc1c(C(=O)NCc2ccoc2)oc2ccc3c(c12)C(=O)CC(C)(C)O3,146*,120,3.9*,-1,-49,106
O=C(Nc1ccc(N2CCCC2)cc1)C(c1ccccc1)c1ccccc1,97,0,1.4,7,3,101
Cc1cc2ccccn2c1C(=O)Nc1ccccc1,112,35,2,-43,-12,134*
O=C(c1cc([N+](=O)[O-])ccc1N1CCCCC1)N1CCCC1,95,18,0.9,5,5,97
CC(=O)c1sc(-c2ccc(Cl)cc2)nc1C,133*,36,1.4,18,-39,92
Cc1cc(C)cc(C(=O)Nc2ccc(N3CCCC3)cc2)c1,151*,146*,2.6,-4,-54,113
COC(=O)c1ccc(OC(=O)c2ccccn2)cc1,104,-8,1.1,4,-4,102
Fc1ccc(-c2csc(-c3ccccn3)n2)cc1F,140*,9,2.8,15,-46,92
SMILES,STAT1 activator,APP 5'UTR act,NF-kB expr up,STAT3 blocker,STAT1 blocker,STAT3 activator
Cc1cccc2nc(CSc3nc4ccccc4o3)cn12,114,24,1.4,9,-16,94
O=C(Nc1ccccc1)c1ccn[nH]1,138*,80,3.4*,8,-42,97
Cc1cccc(-c2n[nH]c(=S)n2-c2ccccc2)c1[N+](=O)[O-],106,4,0.97,-4,-7,102
Cc1cccc(NC(=O)c2ccc([N+](=O)[O-])cc2Cl)n1,100,2,1.1,0,0,101
Cc1ccc(N2CC(C(=O)OCC(=O)Nc3ccccc3F)CC2=O)cc1 (centres undefined),95,10,1.4,13,4,95
CN1c2cccc3cccc(c23)N(C)C1(C)C,99,-3,4.1*,-10,1,112
Cc1ccc(-n2c(=O)c3sccc3n(CC(=O)NC3CCCCC3)c2=O)cc1,98,-5,1.1,-8,1,108
